Assay results published in ChEMBL document CHEMBL3785077 (J Med Chem, 2016).
Activity calls are given as the source filed them. The rule behind the calls is not given here.

Columns and labels:
Cholinesterase [1] = molecular target: T1, Cholinesterase (Equus caballus, UniProt P81908); experiment: Inhibition of equine serum butyrylcholinesterase using […] as substrate preincubated for 4.5 mins followed by substrate addition measured after 2.5 mins by Ellman's spectrophotometric method
How it was run: (§1)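 Ellman assay at 25 °C in phosphate buffer pH 8.0. Enzyme (AChE from human erythrocytes, BChE from equine or human serum; 2.5 units/mL stock with 2 mg/mL BSA) and DTNB (0.3 mM in assay) preincubated with compound from ethanol stocks (1 nM−1 mM in assay). Acetyl- or butyrylthiocholine added (452 μM in assay), absorbance at 412 nm after 2.5 min. Ethanol control, triplicates, IC50 from activity vs log concentration.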

Acetylcholinesterase [2] = molecular target: T2, Acetylcholinesterase (Homo sapiens, UniProt P22303); experiment: Inhibition of human acetylcholinesterase using […] as substrate preincubated for 4.5 mins followed by substrate addition measured after 2.5 mins by Ellman's spectrophotometric method; how it was run: as §1
Cholinesterase [3] = molecular target: T1, Cholinesterase; experiment: Inhibition of equine serum butyrylcholinesterase using […] as substrate preincubated for 30 mins followed by substrate addition measured after 2.5 mins by Ellman's spectrophotometric method
How it was run: as §1, with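 “assay).” for “assay). Acetyl- or butyrylthiocholine added (452 μM in assay), absorbance at 412 nm after 2.5 min.”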

Acetylcholinesterase [4] = molecular target: T2, Acetylcholinesterase; experiment: Inhibition of human acetylcholinesterase using […] as substrate at 100 uM preincubated for 4.5 mins followed by substrate addition measured after 2.5 mins by Ellman's spectrophotometric method
[5] = molecular target: Cholinesterase (Equus caballus) (UniProt P81908); experiment: (§2) Pseudo-irreversible inhibition of equine serum butyrylcholinesterase assessed as apparent affinity between enzyme and inhibitor at equilibrium state using p-nitrophenyl butyrate as substrate preincubated for 5 to 40 mins followed by substrate addition by double reciprocal plot analysis
[6] = molecular target: Cholinesterase (Equus caballus) (UniProt P81908); experiment: Pseudo-irreversible inhibition of equine serum butyrylcholinesterase assessed as carbamoylation rate of inhibitor from reversible enzyme inhibitor complex to carbamoylated enzyme using p-nitrophenyl butyrate as substrate preincubated for 5 to 40 mins followed by substrate addition by double reciprocal plot analysis
[7] = molecular target: Cholinesterase (Equus caballus) (UniProt P81908); experiment: as §2, with “assessed as ratio of carbamoylation rate of inhibitor to apparent affinity” for “assessed as apparent affinity”
Acetylcholinesterase [8] = molecular target: T2, Acetylcholinesterase; experiment: Inhibition of human acetylcholinesterase using […] as substrate at 10 uM preincubated for 4.5 mins followed by substrate addition measured after 2.5 mins by Ellman's spectrophotometric method
[9] = molecular target: Cholinesterase (Equus caballus) (UniProt P81908); experiment: Pseudo-irreversible inhibition of equine serum butyrylcholinesterase assessed as decarbamoylation rate using […] as substrate preincubated for 1 hr followed by 1000 fold dilution
How it was run: (§3)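 Enzyme incubated 1 h with inhibitor at a fully inhibiting concentration, then diluted 1:1000 in assay buffer. Activity measured by Ellman assay at various times after dilution, with uninhibited enzyme treated the same way as control. First-order fit of activity recovery gives k4.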

[10] = Antioxidant activity assessed as trolox equivalents of AAPH radical scavenging activity preincubated for 15 mins followed by AAPH addition measured every 60 secs for 90 mins by ORAC assay; format: physicochemical; conditions: 1.5 h
How it was run: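 ORAC-FL: compound (1−5 μM) with fluorescein (300 nM final) in 75 mM phosphate buffer pH 7.4, 15 min at 37 °C, then AAPH (12 mM final). Fluorescence read every 60 s for 90 min (ex 485/em 535 nm). […] Samples in quadruplicate, ≥4 independent runs.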

[11] = Neurotoxicity against mouse HT22 cells assessed as cell viability up to 10 uM after 24 hrs by MTT assay; format: toxicity, cell-based, HT-22; conditions: read-out: Activity
How it was run: (§4)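 Murine hippocampal HT-22 cells in high-glucose DMEM with 10% heat-inactivated FCS, 37 °C, 5% CO2. […] MTT 3 h, SDS lysis, absorbance at 560 nm, viability as % of untreated cells.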

HT-22 [12] = experiment: Neuroprotective activity against glutamate-induced oxycytotic cell death in mouse HT22 cells assessed as cell viability at 5 to 25 uM after 24 hrs by MTT assay; format: functional, cell-based; how it was run: as §4
[13] = molecular target: Cholinesterase (Equus caballus) (UniProt P81908); experiment: Pseudo-irreversible inhibition of equine serum butyrylcholinesterase assessed as half life for carbamoylated enzyme using […] as substrate preincubated for 1 hr followed by 1000 fold dilution; how it was run: as §3
Acetylcholinesterase [14] = molecular target: T2, Acetylcholinesterase; experiment: Inhibition of human acetylcholinesterase using […] as substrate at 50 uM preincubated for 4.5 mins followed by substrate addition measured after 2.5 mins by Ellman's spectrophotometric method
Acetylcholinesterase [15] = molecular target: T2, Acetylcholinesterase; experiment: Inhibition of human acetylcholinesterase using […] as substrate preincubated for 30 mins followed by substrate addition measured after 2.5 mins by Ellman's spectrophotometric method
How it was run: as §1, with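 “assay).” for “assay). Acetyl- or butyrylthiocholine added (452 μM in assay), absorbance at 412 nm after 2.5 min.”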

[16] = Neurotoxicity against mouse HT22 cells assessed as cell viability at 1 and 5 uM after 24 hrs by MTT assay; format: toxicity, cell-based; conditions: ht-22, 24 h
How it was run: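 HT-22 murine hippocampal cells grown in high-glucose DMEM plus 10% heat-inactivated FCS at 37 °C, 5% CO2. After 24 h culture in plates, treated 24 h with compound (DMSO ≤0.1% final) without glutamate. Viability read by MTT (3 h), SDS lysis buffer pH 4.1, absorbance at 560 nm, given as percent of untreated control.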

HT-22 [17] = experiment: Neuroprotective activity against glutamate-induced oxycytotic cell death in mouse HT22 cells assessed as cell viability at 5 uM after 24 hrs by MTT assay; format: functional, cell-based
How it was run: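 Murine hippocampal HT-22 cells in high-glucose DMEM with 10% heat-inactivated FCS, 37 °C, 5% CO2. […] MTT (4 mg/mL in PBS, diluted 1:10 in medium) for 3 h, lysis in 10% SDS pH 4.1, absorbance 560 nm; viability as % of untreated cells.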

Acetylcholinesterase [18] = molecular target: T2, Acetylcholinesterase; experiment: Inhibition of human acetylcholinesterase using […] as substrate at 500 uM preincubated for 4.5 mins followed by substrate addition measured after 2.5 mins by Ellman's spectrophotometric method

Chain of Cholinesterase (Equus caballus) (P81908 whole entry): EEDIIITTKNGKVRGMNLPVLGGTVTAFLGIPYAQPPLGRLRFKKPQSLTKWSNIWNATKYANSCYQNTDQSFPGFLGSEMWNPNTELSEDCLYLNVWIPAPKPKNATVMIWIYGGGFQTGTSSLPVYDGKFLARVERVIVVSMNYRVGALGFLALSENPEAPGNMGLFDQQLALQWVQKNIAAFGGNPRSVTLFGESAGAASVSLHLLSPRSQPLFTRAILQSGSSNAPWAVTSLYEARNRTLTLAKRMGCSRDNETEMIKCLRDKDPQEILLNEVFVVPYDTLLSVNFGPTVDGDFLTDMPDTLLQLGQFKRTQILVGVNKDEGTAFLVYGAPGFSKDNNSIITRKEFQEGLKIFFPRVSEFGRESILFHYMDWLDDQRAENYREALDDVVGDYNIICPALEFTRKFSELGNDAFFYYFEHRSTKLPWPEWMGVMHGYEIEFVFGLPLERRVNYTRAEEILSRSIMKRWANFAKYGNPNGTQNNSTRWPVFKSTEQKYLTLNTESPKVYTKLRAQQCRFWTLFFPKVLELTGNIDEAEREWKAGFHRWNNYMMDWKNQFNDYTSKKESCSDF
T1 sequence (P81908 whole entry): as above
T2 sequence (P22303 whole entry): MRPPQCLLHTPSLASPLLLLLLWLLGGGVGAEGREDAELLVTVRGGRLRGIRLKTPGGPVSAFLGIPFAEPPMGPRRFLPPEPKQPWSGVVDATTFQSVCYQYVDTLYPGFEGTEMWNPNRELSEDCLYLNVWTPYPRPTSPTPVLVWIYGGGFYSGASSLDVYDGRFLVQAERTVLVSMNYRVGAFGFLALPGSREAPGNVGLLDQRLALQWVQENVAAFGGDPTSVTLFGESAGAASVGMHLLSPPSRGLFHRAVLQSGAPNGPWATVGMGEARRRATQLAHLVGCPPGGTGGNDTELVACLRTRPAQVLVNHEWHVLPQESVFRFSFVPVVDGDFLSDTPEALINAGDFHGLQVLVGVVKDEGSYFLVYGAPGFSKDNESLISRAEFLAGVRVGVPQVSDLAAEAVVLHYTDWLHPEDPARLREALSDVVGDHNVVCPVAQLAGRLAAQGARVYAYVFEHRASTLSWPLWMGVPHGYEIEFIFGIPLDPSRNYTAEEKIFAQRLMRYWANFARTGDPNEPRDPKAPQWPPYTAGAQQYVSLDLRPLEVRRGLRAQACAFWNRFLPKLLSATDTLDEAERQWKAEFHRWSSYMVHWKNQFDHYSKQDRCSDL

In the case of `CN1Cc2cc(O)ccc2N(C)C1c1ccoc1` (centres undefined), the IC50 (Cholinesterase [1]) is reported as 196 µM and the IC50 (Acetylcholinesterase [2]) is reported as 342 µM.
In the case of `CN1Cc2cc(O)ccc2N(C)C1c1ccc(F)cc1` (centres undefined), the IC50 (Cholinesterase [1]) is reported as 58.9 µM and the IC50 (Acetylcholinesterase [2]) is reported as 143 µM.
For `CCCCCCCNC(=O)Oc1ccc2c(c1)CN(C)C(c1ccc(C(F)(F)F)cc1)N2C` (centres undefined), the IC50 (Cholinesterase [3]) was 2700 nM, the inhibition (Acetylcholinesterase [4]) was 59% and the K [5] was 756 nM. For the same compound, the K [6] was 0.05 min⁻¹ and the Ratio [7] was 0.07 µM⁻¹ min⁻¹.
`CCCCCCCNC(=O)Oc1ccc2c(c1)CN(C(C)C)C(c1ccccc1)N2C` (centres undefined) showed an IC50 (Cholinesterase [3]) of 21 nM, an inhibition (Acetylcholinesterase [4]) of 33% and a K [5] of 186 nM. The K [6] was 0.16 min⁻¹ and the Ratio [7] was 0.86 µM⁻¹ min⁻¹.
With `CN1Cc2cc(O)ccc2N(C)C1c1ccncc1` (centres undefined) the IC50 (Cholinesterase [1]) was 2.1 µM and the IC50 (Acetylcholinesterase [2]) was 242 µM.
With `CCCCCCCNC(=O)Oc1ccc2c(c1)CN(C)C(c1c(Cl)cccc1Cl)N2C` (centres undefined) the IC50 (Cholinesterase [3]) was 531 nM, the inhibition (Acetylcholinesterase [8]) was 33% and the K [5] was 4120 nM. The K [6] was 0.23 min⁻¹ and the Ratio [7] was 0.06 µM⁻¹ min⁻¹.
Work on `CCCCCCCNC(=O)Oc1ccc2c(c1)CN(C)C(c1ccncc1)N2C` (centres undefined) yielded an IC50 (Cholinesterase [3]) of 723 nM and an inhibition (Acetylcholinesterase [4]) of 16%.
`CCCCCCCNC(=O)Oc1ccc2c(c1)CN(C)C(c1cccc3ccccc13)N2C` (centres undefined) gave an IC50 (Cholinesterase [3]) of 36200 nM, an inhibition (Acetylcholinesterase [8]) of 8% and a K [5] of 15.6 nM. For the same compound, the K [6] was 0.03 min⁻¹ and the Ratio [7] was 1.92 µM⁻¹ min⁻¹.
In the case of `CCCCCCCNC(=O)Oc1ccc2c(c1)CN(C)C(c1cccnc1)N2C` (centres undefined), the IC50 (Cholinesterase [3]) is reported as 565 nM and the inhibition (Acetylcholinesterase [4]) is reported as 18%.
`CCCCCCCNC(=O)Oc1ccc2c(c1)CN(C)C(c1ccccc1)N2C` (centres undefined) showed an IC50 (Cholinesterase [3]) of 106 nM, an inhibition (Acetylcholinesterase [4]) of 4% and a K [5] of 226 nM. The K [6] was 0.13 min⁻¹, the Ratio [7] was 0.57 µM⁻¹ min⁻¹ and the K [9] was 0.14 h⁻¹. For the same compound, the Activity [10] was 0.2 equiv, the viability at 24 h [11] was greater than 80% and the Activity (HT-22 [12]) was “Active”. It also gave a T1/2 [13] of 5 h.
Work on `CCCCCCCNC(=O)Oc1ccc2c(c1)CN(C)C(c1ccccc1Cl)N2C` (centres undefined) yielded an IC50 (Cholinesterase [3]) of 474 nM and an inhibition (Acetylcholinesterase [8]) of 48%.
For `CCCCCCCNC(=O)Oc1ccc2c(c1)CN(C)C(c1ccc(C)cc1)N2C` (centres undefined), the IC50 (Cholinesterase [3]) was 231 nM and the inhibition (Acetylcholinesterase [4]) was 9%.
Compound `CCCCCCCNC(=O)Oc1ccc2c(c1)CN(C)C(c1ccc3ccccc3c1)N2C` (centres undefined) has an IC50 (Cholinesterase [3]) of 374 nM and an inhibition (Acetylcholinesterase [8]) of 5%.
Work on `CN1Cc2cc(O)ccc2N(C)C1c1ccc2ccccc2c1` (centres undefined) yielded an IC50 (Cholinesterase [1]) of 16.5 µM and an inhibition (Acetylcholinesterase [14]) of 9%.
`CCCCCCCNC(=O)Oc1ccc2c(c1)CN(C)C(c1cc[nH]c1)N2C` (centres undefined) gave an IC50 (Cholinesterase [3]) of 23 nM and an IC50 (Acetylcholinesterase [15]) of 852 nM.
`CN1Cc2cc(O)ccc2N(C)C1c1ccccc1` (centres undefined) gave an IC50 (Cholinesterase [1]) of 39.9 µM, an IC50 (Acetylcholinesterase [2]) of 327 µM and an Activity [10] of 3 equiv. For the same compound, the Activity [16] was “Non-toxic” and the Activity (HT-22 [17]) was “Active”.
With `CN1Cc2cc(O)ccc2N(C)C1c1c(Cl)cccc1Cl` (centres undefined) the IC50 (Cholinesterase [1]) was 7.1 µM and the IC50 (Acetylcholinesterase [2]) was 13.5 µM.
`Cc1cccc(C2N(C)Cc3cc(O)ccc3N2C)c1` (centres undefined) gave an IC50 (Cholinesterase [1]) of 17.4 µM and an IC50 (Acetylcholinesterase [2]) of 437 µM.
Work on `CCCCCCCNC(=O)Oc1ccc2c(c1)CN(C)C(c1ccc(F)cc1)N2C` (centres undefined) yielded an IC50 (Cholinesterase [3]) of 44 nM, an IC50 (Acetylcholinesterase [15]) of 1610 nM and a K [5] of 24.5 nM. For the same compound, the K [6] was 0.14 min⁻¹ and the Ratio [7] was 5.71 µM⁻¹ min⁻¹.
Work on `CCCCCCCNC(=O)Oc1ccc2c(c1)CN(C)C(c1ccc(Cl)cc1)N2C` (centres undefined) yielded an IC50 (Cholinesterase [3]) of 115 nM and an inhibition (Acetylcholinesterase [4]) of 24%.
`Cc1ccc(C2N(C)Cc3cc(O)ccc3N2C)cc1` (centres undefined) showed an IC50 (Cholinesterase [1]) of 22.6 µM and an IC50 (Acetylcholinesterase [2]) of 110 µM.
In the case of `COc1cccc(C2N(C)Cc3cc(O)ccc3N2C)c1` (centres undefined), the IC50 (Cholinesterase [1]) is reported as 7.8 µM and the inhibition (Acetylcholinesterase [18]) is reported as 61%.
`CN1Cc2cc(O)ccc2N(C)C1c1ccc(Cl)cc1` (centres undefined) gave an IC50 (Cholinesterase [1]) of 13.8 µM and an IC50 (Acetylcholinesterase [2]) of 236 µM.
For `CN1Cc2cc(O)ccc2N(C)C1c1ccsc1` (centres undefined), the IC50 (Cholinesterase [1]) was 194 µM and the inhibition (Acetylcholinesterase [18]) was 52%.
